Experimental data from PubChem BioAssay AID504412 (Broad Institute, 2011).
Calls of active or inactive are those of the source.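 The calls were made as follows: active = activation of at least 10% at the 50 µM dose, scaled between neutral and positive controls; inactive = the rest.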

Assay: cytochrome c release from CHL-1 A1-2A-BIM mitochondria, confirmation, orthogonal assay for A1 inhibitor project, biochemical, isolated mitochondria, cytochrome c ELISA, dry powder (AID 504412)
Settings: stronger effect = higher value
How it was run: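 System: A1-2A-BIM CHL-1 cell mitochondria; times: compound treatment 30 min, 30 °C; medium: trehalose AT buffer, pH 7.7, 80 mM KCl; controls: DMSO low, DMSO with tBid high; technique: cytochrome c ELISA, A450 with 540 nm correction; evaluation: cytochrome c freed from mitochondria into supernatant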

## Cn1c(=O)c([N+](=O)[O-])c(Cl)c2ccccc21
At 50 µM
  activation: 25.6% (active)
Cytochrome c release, at 10 µM
  activation: 10.1%
